Reference: paper PMC7114209 (Antiviral Research, 2008)

Experiments:
EBV DNA in Raji cells = conditions: latently infected Raji cells, not superinfected; ref Lin, 2003; cited from earlier work
EBV DNA in P3HR-1 cells = conditions: ref Lin, 2003; cited from earlier work
[1] = Cell growth and viability assay; format: cell-based; conditions: human, Raji cells, CC50, cytotoxic concentration that decreased cell viability to 50% of untreated cells, MTT, mean ± S.D. of three experiments
Method in brief: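 Raji cells (latently EBV-infected, non-producer) kept at 4–6 × 10^5 cells/ml in RPMI 1640 with 10% FCS, penicillin and streptomycin. Cells were seeded in 96-well plates and exposed to a range of test compound concentrations for 3 days. MTT was then added for 6 h at 37 °C and solubilised in 0.04 M HCl–isopropanol. Absorbance was read at 595 nm against 655 nm. CC50 is relative to the no-drug control.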

CC1(C)[C@@H](O[C@H]2O[C@H](C(=O)O)[C@@H](O)[C@H](O)[C@H]2O[C@@H]2O[C@H](C(=O)O)[C@@H](O)[C@H](O)[C@H]2O)CC[C@]2(C)[C@H]3C(=O)C=C4[C@@H]5C[C@@](C)(C(=O)O)CC[C@]5(C)CC[C@@]4(C)[C@]3(C)CC[C@@H]12 [GL (18β-GL), Glycyrrhizic acid]
effect on EBV DNA (EBV DNA in Raji cells): no effects
effect on EBV DNA (EBV DNA in P3HR-1 cells): no effects
CC50 at 3 days [1]: 4.5 ± 0.16 mM
